Source: ChEMBL document CHEMBL5154895, “Mechanistic Studies and In Vivo Efficacy of an Oxadiazole-Containing Antibiotic” (J Med Chem, 2022)
≈ marks a conversion by molar mass, not a printed value. Calls of active or inactive are those of the source. No cut-off for these calls is given here.

Assays:
[1] = system: Staphylococcus aureus; experiment: Upregulation of peptidase M23 protein expression in Staphylococcus aureus assessed as log2 of fold change in protein level measured after 2 hrs by LC-MS/MS analysis relative to control; type: functional
Outline: (§1)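 S. aureus ATCC 25923 at OD600 0.6 exposed to compound or DMSO control for 2 h at 37°C, normalized to OD600 1.1 and PBS-washed. Cells were pressure-cycling lysed in 100 mM ammonium bicarbonate, and 50 μg protein was acetone-precipitated, reduced and alkylated, then Trypsin/Lys-C digested and C18-desalted. About 1 μg peptides went to LC-MS/MS. Label-free quantitation kept proteins present in all 3 samples, filtered at p <0.05.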

[2] = system: Staphylococcus aureus; experiment: Downregulation of EssB protein expression in Staphylococcus aureus assessed as log2 of fold change in protein level measured after 2 hrs by LC-MS/MS analysis relative to control; type: functional
Outline: (§2)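 S. aureus ATCC 25923 at OD600 0.6 was treated with compound or DMSO for 2 h at 37 °C, normalised to OD600 1.1, and washed in PBS. Cells were pressure-lysed in 100 mM ammonium bicarbonate, then acetone-precipitated, reduced with DTT, alkylated with iodoacetamide, and digested with trypsin/Lys-C. Peptides were desalted and run on LC-MS/MS. Label-free quantitation used proteins present in all 3 samples, filtered at p<0.05 against DMSO.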

[3] = system: Staphylococcus aureus; experiment: Antibacterial activity against methicillin-resistant Staphylococcus aureus NRS123 assessed as inhibition of bacterial growth incubated for 18 to 20 hrs by broth microdilution method; type: functional; conditions: time 18-20 hrs
Outline: (§3)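 Broth microdilution per CLSI. Inoculum was set to 0.5 McFarland and diluted in CAMHB to about 5×10^5 CFU/mL. Serial dilutions of agent were incubated aerobically at 37 °C for 18–20 h. MIC was read visually as the lowest concentration with complete growth inhibition.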

[4] = system: Staphylococcus aureus; experiment: Antibacterial activity against methicillin-resistant Staphylococcus aureus NRS384 assessed as inhibition of bacterial growth incubated for 18 to 20 hrs by broth microdilution method; type: functional; conditions: time 18-20 hrs; outline: as §3
[5] = system: Streptococcus pyogenes; experiment: Antibacterial activity against Streptococcus pyogenes MGAS 1882 assessed as inhibition of bacterial growth incubated for 18 to 20 hrs by broth microdilution method; type: functional; conditions: time 18-20 hrs
Outline: (§4)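 Broth microdilution with a 0.5 McFarland inoculum diluted in tryptic soy broth to about 5 × 10^5 CFU/mL. Serial compound dilutions incubated aerobically at 37° C for 18–20 hours. MIC read visually as the lowest concentration with no growth.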

[6] = system: Listeria monocytogenes; experiment: Antibacterial activity against Listeria monocytogenes ATCC 19111 assessed as inhibition of bacterial growth incubated for 18 to 20 hrs by broth microdilution method; type: functional; conditions: time 18-20 hrs; outline: as §4
[7] = system: Staphylococcus aureus; experiment: Downregulation of EsaA protein expression in Staphylococcus aureus assessed as log2 of fold change in protein level measured after 2 hrs by LC-MS/MS analysis relative to control; type: functional; outline: as §2
[8] = system: Staphylococcus aureus; experiment: Downregulation of SdrD protein expression in Staphylococcus aureus assessed as log2 of fold change in protein level measured after 2 hrs by LC-MS/MS analysis relative to control; type: functional; outline: as §2
[9] = system: Staphylococcus aureus; experiment: Downregulation of LukD protein expression in Staphylococcus aureus assessed as log2 of fold change in protein level measured after 2 hrs by LC-MS/MS analysis relative to control; type: functional; outline: as §2
[10] = system: Staphylococcus aureus; experiment: Downregulation of PyrF protein expression in Staphylococcus aureus assessed as log2 of fold change in protein level measured after 2 hrs by LC-MS/MS analysis relative to control; type: functional; outline: as §2
[11] = system: Staphylococcus aureus; experiment: Downregulation of Als protein expression in Staphylococcus aureus assessed as log2 of fold change in protein level measured after 2 hrs by LC-MS/MS analysis relative to control; type: functional; outline: as §2
[12] = system: Staphylococcus aureus; experiment: Downregulation of DapE protein expression in Staphylococcus aureus assessed as log2 of fold change in protein level measured after 2 hrs by LC-MS/MS analysis relative to control; type: functional; outline: as §2
[13] = system: Staphylococcus aureus; experiment: Upregulation of TraG protein expression in Staphylococcus aureus assessed as log2 of fold change in protein level measured after 2 hrs by LC-MS/MS analysis relative to control; type: functional; outline: as §1
[14] = system: Staphylococcus aureus; experiment: Upregulation of GpmA protein expression in Staphylococcus aureus assessed as log2 of fold change in protein level measured after 2 hrs by LC-MS/MS analysis relative to control; type: functional; outline: as §1
[15] = system: Staphylococcus aureus; experiment: Downregulation of PgsA gene expression in Staphylococcus aureus ATCC 25923 assessed as reduction in […] at 0.25 ug/ml incubated for 2 hrs by RT-PCR analysis; type: functional; conditions: dose 0.25 µg/ml
Outline: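 S. aureus ATCC 25923 at OD600 0.6 was treated in triplicate with 0.25 μg/mL compound or DMSO for 2 h at 37 °C and pelleted. Total RNA was analysed by real-time RT-PCR with pgsA primers, normalised to 16S rRNA. Significance was tested by Student's t-test.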

[16] = system: Mus musculus; experiment: Acceleration of wound healing in methicillin-resistant Staphylococcus aureus USA300 infected Balb/c mouse model assessed as reduction in IL-1beta level in skin wounds administered topically twice daily 2 days post infection and measured after 5 days post compound treatment; type: functional, organism-based; conditions: time 5.0 day
Outline: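 Mice had two 6-mm dorsal excisional wounds, each infected with 20 μL of 4.2×10^9 CFU/mL MRSA USA300 and covered with Tegaderm. Treatment began 2 days after infection (n=5 per group): 2% compound in petroleum jelly applied topically twice daily for 5 days. Right-wound homogenates in PBS were centrifuged, supernatants pooled per group, and protein normalised by BCA. Cytokines were measured by mouse cytokine array (pg/mL).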

[17] = system: Staphylococcus aureus; experiment: Downregulation of CDP-diacylglycerol-glycerol-3-phosphate-3-phosphatidyltransferase protein expression in Staphylococcus aureus measured after 2 hrs by LC-MS/MS analysis; type: functional; outline: as §2
[18] = system: Staphylococcus aureus; experiment: Upregulation of zinc ABC transporter ATP-binding protein expression in Staphylococcus aureus measured after 2 hrs by LC-MS/MS analysis; type: functional; outline: as §1
[19] = system: Staphylococcus aureus; experiment: Upregulation of siderophore biosynthesis protein SbnE expression in Staphylococcus aureus measured after 2 hrs by LC-MS/MS analysis; type: functional; outline: as §1
[20] = system: Staphylococcus aureus; experiment: Upregulation of DUF4930 domain-containing protein expression in Staphylococcus aureus measured after 2 hrs by LC-MS/MS analysis; type: functional; outline: as §1
[21] = system: Staphylococcus aureus; experiment: Upregulation of acyl phosphatase expression in Staphylococcus aureus measured after 2 hrs by LC-MS/MS analysis; type: functional; outline: as §1
[22] = system: Staphylococcus aureus; experiment: Upregulation of siderophore biosynthesis protein SbnA expression in Staphylococcus aureus measured after 2 hrs by LC-MS/MS analysis; type: functional; outline: as §1
[23] = system: Staphylococcus aureus; experiment: Downregulation of PTS mannose transporter subunit IIABC protein expression in Staphylococcus aureus measured after 2 hrs by LC-MS/MS analysis; type: functional; outline: as §2
[24] = system: Staphylococcus aureus; experiment: Downregulation of carboxylesterase protein expression in Staphylococcus aureus measured after 2 hrs by LC-MS/MS analysis; type: functional; outline: as §2
[25] = system: Staphylococcus aureus; experiment: Downregulation of sodium ABC transporter ATP-binding protein expression in Staphylococcus aureus measured after 2 hrs by LC-MS/MS analysis; type: functional; outline: as §1
[26] = system: Staphylococcus aureus; experiment: Downregulation of MAP domain-containing protein expression in Staphylococcus aureus measured after 2 hrs by LC-MS/MS analysis; type: functional; outline: as §2
[27] = In vivo antibacterial activity against methicillin-resistant Staphylococcus aureus USA300 infected in Balb/c mouse model assessed as reduction in bacterial infection in skin wounds administered topically twice daily 2 days post infection and measured after 5 days post compound treatment by CFU counting; design: scale not given: the % may be the effect or the level left; conditions: time 5 day

SMILES: CC1CC(C)CN(S(=O)(=O)c2ccc(C(=O)Nc3nnc(-c4ccc(C(F)(F)F)cc4)o3)cc2)C1 (configuration not stated)
- log2FC [1]: 2
- log2FC [2]: -3.3
- MIC [3]: 0.25 mg/L (≈ 0.492 µM)
- MIC [4]: 0.25 mg/L (≈ 0.492 µM)
- MIC [5]: 0.06 mg/L (≈ 0.118 µM)
- MIC [6]: 0.06 mg/L (≈ 0.118 µM)
- log2FC [7]: -2
- log2FC [8]: -2
- log2FC [9]: -2
- log2FC [10]: -2.2
- log2FC [11]: -2.7
- log2FC [12]: -3.3
- log2FC [13]: 2
- log2FC [14]: 2.2
- Activity [15]: Active
- Activity [16]: Active
- Activity [17]: Active
- Activity [18]: Active
- Activity [19]: Active
- Activity [20]: Active
- Activity [21]: Active
- Activity [22]: Active
- Activity [23]: Active
- Activity [24]: Active
- Activity [25]: Active
- Activity [26]: Active
- Activity [27]: 93.8%
